From the array DNA melting data of Ke et al. (doi:10.1101/2024.01.08.574731) come the findings set out here.

A short description of series [1]: melting temperature; fluorescence melt of hairpins on a sequencing array, two-state fit, raised by 9.35 °C to match UV melts. The settings on record: sodium 0.088 M. The essentials: (§1)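 Two-state fits, bootstrapped, provided melting temperature and folding enthalpy from Cy3 fluorescence normalised to pre-quench Cy3 and to control constructs. Library hairpins with annealed Cy3 and quencher oligos were imaged on a sequenced MiSeq flow cell in 50 mM Na-HEPES pH 8.0, 25 mM NaCl, at 2.5 °C intervals up to 60 °C. Four replicates were combined with inverse-variance weighting. A 9.35 °C upward shift was applied to fitted temperatures to match UV melts.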

Series [2] is described as follows: folding enthalpy; higher = less favourable; fluorescence melt of hairpins on a sequencing array, two-state fit. The conditions noted are these: sodium 0.088 M. The essentials:
as §1

On to GACTGCGGAAACGTAGTC ((((.((....)).)))), for which, in series [1], the Tm was 52.6 °C. The folding enthalpy in series [2] is -39.6 kcal/mol.
On the same counts, the results for GACTGGCGAAAGCCGTC (((.(((....)))))) are 67 °C and -11.5 kcal/mol.
On to GACTGGGGAAACCCAATC ((.((((....)))).)), for which the Tm in series [1] was found to be 31.7 °C. Moreover, the folding enthalpy in series [2] was -14.6 kcal/mol.
On the same counts, the results for GACTGGGGAAACCCAGTC (((((((....))))))) are 66.6 °C and -40.3 kcal/mol.
Consider GACTGGGGAAACCTGGTC (((..((....))..))), for which the Tm in series [1] is 38.9 °C. Also, the folding enthalpy in series [2] is -34.9 kcal/mol.
For GACTGTGGAAACACAATC ((.((((....)))).)) the same measures were 31.6 °C and -15.5 kcal/mol.
For GACTGTGGAAACATGGTC (((..((....))..))) the same measures were 37.9 °C and -28.7 kcal/mol.
For GACTTCGGAAACGAAGCC (.(((((....))))).) the same measures were 45.6 °C and -15 kcal/mol.
As for GACTTGGGAAACTAAGTC (((((.(....).))))), in series [1], the Tm is 42.5 °C. Besides, the folding enthalpy in series [2] is -28.2 kcal/mol.
With GACTTTGCGAAAGCAGTC (((..(((....)))))), the Tm in series [1] is 32.8 °C. Besides, the folding enthalpy in series [2] was -14.4 kcal/mol.
For GAGAAACGAAAGTTACTC (((.(((....))).))) the same measures were 41.7 °C and -28.9 kcal/mol.
For GAGAACCGAAAGGTACTC (((.(((....))).))) the same measures were 50.7 °C and -34.9 kcal/mol.
Take GAGAACGAAAGTTTTCTC ((((((....)))..))): the Tm in series [1] turned out to be 38.4 °C. In addition, the folding enthalpy in series [2] was -30.2 kcal/mol.
Turning to GAGAACGGAAACGCTCTC ((((.((....)).)))), the Tm in series [1] amounted to 43.2 °C. In series [2], the folding enthalpy was -28.6 kcal/mol.
On the same counts, the results for GAGAACGGAAACGTTCTC (((((((....))))))) are 64.7 °C and -41.8 kcal/mol.
For GAGAAGCGAAAGCTCTC (((.(((....)))))) the same measures were 50.2 °C and -20.1 kcal/mol.
For GAGAAGCGAAAGCTGCTC (((.(((....))).))) the same measures were 58.1 °C and -27.4 kcal/mol.
Turning to GAGAAGGGAAACCTTCTC (((((((....))))))), the Tm in series [1] was 55.5 °C. For the same sequence, in series [2], the folding enthalpy was -50.6 kcal/mol.
As to GAGAATGAAAATTCTC ((((((....)))))), the Tm in series [1] turned out to be 46 °C. Moreover, the folding enthalpy in series [2] was -31.8 kcal/mol.
On the same counts, the results for GAGACAGGAAACTGCCTC (((.(((....))).))) are 42.3 °C and -39.7 kcal/mol.
For GAGACAGGAAACTGTCCC (.(((((....))))).) the same measures were 39.4 °C and -13 kcal/mol.
On the same counts, the results for GAGACAGGAAACTGTCTC (((((((....))))))) are 60.1 °C and -49.7 kcal/mol.
In the case of GAGACCACGAAAGTGCTC (((..(((....)))))), in series [1], the Tm worked out at 27.7 °C. The folding enthalpy in series [2] was -9.82 kcal/mol.
For GAGACCCGAAAGGGCTC (((.(((....)))))) the same measures were 55.4 °C and -26.8 kcal/mol.
On the same counts, the results for GAGACCGAAAGGTAACTC ((((((....)))..))) are 39.7 °C and -12.3 kcal/mol.
With GAGACCGAAAGGTACCTC ((((((....)))..))), in series [1], the Tm was 30.7 °C. Further, the folding enthalpy in series [2] was -11.9 kcal/mol.
For GAGACCGAAAGGTATCTC ((((((....)))..))) the same measures were 53 °C and -24 kcal/mol.
For GAGACCGAAAGGTGCTC ((((((....))).))) the same measures were 46.9 °C and -21.4 kcal/mol.
On the same counts, the results for GAGACCGAAAGGTTCCTC ((((((....)))..))) are 32 °C and -12.4 kcal/mol.
Regarding GAGACCGAAAGGTTGCTC ((((((....)))..))), in series [1], the Tm was 36.2 °C. For the same sequence, the folding enthalpy in series [2] was -14.1 kcal/mol.
Take GAGACCGAAAGGTTTCTC ((((((....)))..))): the Tm in series [1] worked out at 50.6 °C. The folding enthalpy in series [2] is -22.5 kcal/mol.
For GAGACCGGAAACGATCTC ((((.((....)).)))) the same measures were 42 °C and -31.9 kcal/mol.
For the sequence GAGACGCCGAAAGGCCTC (((..(((....)))))), in series [1], the Tm worked out at 30.6 °C. In series [2], the folding enthalpy is -8.48 kcal/mol.
On the same counts, the results for GAGACGGCGAAAGCCCTC (((..(((....)))))) are 34.5 °C and -6.29 kcal/mol.
On the same counts, the results for GAGACTGGAAACGGTCTC (((((.(....).))))) are 49.9 °C and -46 kcal/mol.
For GAGAGACGAAAGTCCTC (((.(((....)))))) the same measures were 46.9 °C and -17.9 kcal/mol.
